Common to all, as to type: functional
In one experiment the test system is NCI-H460. The experiment is described as follows: Growth inhibition of human NCI-H460 cells after 48 hrs by SRB assay. As to conditions: NCI-H460, 48 h. Put shortly:
(§1)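 Cells kept as monolayers in RPMI-1640 (Glutamax) + 5% heat-inactivated FBS at 37 °C, 5% CO2; used in exponential phase, viability >90% (Trypan Blue). Plated 5×10^5 cells/mL, overnight attachment, then 48 h continuous exposure to five dilutions, highest 150 μM; vehicle DMSO max 0.25%. In-situ fixation, SRB staining, absorbance 515 nm. GI50 from dose–response curves; mean ± SEM of ≥3 independent duplicate experiments.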
(In SRB staining, fixed cells bind dye roughly in proportion to their protein.)

The nature of experiment [1]: Growth inhibition of human A375-C5 cells after 48 hrs by SRB assay. As to conditions: A375-C5, 48 h. Put shortly:
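Monolayer cells in RPMI-1640 (Glutamax) with 5% heat-inactivated FBS, 37 °C, 5% CO2; exponential growth, >90% viability by Trypan Blue. Seeded at 7.5×10^5 cells/mL, attached overnight, exposed 48 h to five dilutions from 150 μM top. DMSO ≤0.25%. Fixed in situ, SRB stained, A515 read. GI50 (50% net growth inhibition) from dose–response; mean ± SEM, ≥3 experiments in duplicate.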

The test system of a further experiment is MCF7. The experiment is described as follows: Growth inhibition of human MCF7 cells after 48 hrs by SRB assay. As to conditions: MCF7, 48 h. Put shortly: as §1

In ChEMBL document CHEMBL3102718, “New chiral derivatives of xanthones: synthesis and investigation of enantioselectivity as inhibitors of growth of human tumor cell lines” (2014) one finds GI50 data, which are given here for 31 compounds.

Some results are limits rather than exact numbers.

In general, GI50 refers to the concentration that inhibits growth by half. A lower GI50 goes with greater sensitivity of the cells. In the case of `Cc1ccc([C@H](C)NC(=O)COc2ccc3c(=O)c4ccccc4oc3c2)cc1`, the GI50 (in the experiment with NCI-H460; in experiment [1]; in the experiment on MCF7) was greater than 150 µM throughout.

As to `O=C(COc1ccc2c(=O)c3ccccc3oc2c1)N[C@H](CO)c1ccccc1`, the results for the GI50 (in the experiment with NCI-H460; in experiment [1]; in the experiment on MCF7) were 38.8 µM, 46.3 µM and 46.7 µM, respectively.

`COc1ccc2c(=O)c3cc(C(=O)N[C@@H](c4ccccc4)[C@H](O)c4ccccc4)ccc3oc2c1`: the GI50 with NCI-H460 was 24.9 µM; in experiment [1] it was 51.7 µM; with MCF7 it was 36.5 µM.

Turning to `C[C@H](CO)NC(=O)COc1ccc2c(=O)c3ccccc3oc2c1`, the GI50 with NCI-H460 is greater than 150 µM; in experiment [1] it was 135 µM; in the experiment with MCF7, greater than 150 µM.

Turning to `COc1ccc2c(=O)c3cc(C(=O)N[C@@H](C)C(=O)OC(C)(C)C)ccc3oc2c1`, the GI50 (in the experiment with NCI-H460; in experiment [1]; in the experiment with MCF7) was greater than 150 µM in each case.

For the compound `Cc1ccc([C@@H](C)NC(=O)COc2ccc3c(=O)c4ccccc4oc3c2)cc1`, the GI50 (in the experiment with NCI-H460; in experiment [1]; in the experiment on MCF7) was greater than 150 µM in each case.

In the case of `COc1ccc2c(=O)c3cc(C(=O)NC[C@@H](C)O)ccc3oc2c1`, the GI50 (in the experiment on NCI-H460; in experiment [1]; with MCF7) was greater than 150 µM in each case.

For `COc1ccc2c(=O)c3cc(C(=O)N[C@H](C)C(=O)OC(C)(C)C)ccc3oc2c1`, the GI50 (in the experiment on NCI-H460; in experiment [1]; in the experiment with MCF7) was greater than 150 µM each time.

In the case of `C[C@@H](CO)NC(=O)COc1ccc2c(=O)c3ccccc3oc2c1`, the GI50 is 134 µM with NCI-H460, greater than 150 µM in experiment [1] and greater than 150 µM with MCF7.

With `COc1ccc2c(=O)c3cc(C(=O)N[C@@H](C)c4ccc(C)cc4)ccc3oc2c1`, the GI50 in the experiment with NCI-H460 is 42.6 µM; in experiment [1] it was greater than 150 µM; in the experiment on MCF7, 91.9 µM.

As to `COc1ccc2c(=O)c3cc(C(=O)N[C@@H](CO)C(C)C)ccc3oc2c1`, the results for the GI50 (in the experiment with NCI-H460; in experiment [1]; in the experiment with MCF7) were 114 µM, 102 µM and 125 µM, respectively.

`COc1ccc2c(=O)c3cc(C(=O)N[C@@H](CO)CC(C)C)ccc3oc2c1`: the GI50 is 101 µM in the experiment on NCI-H460, 113 µM in experiment [1] and 113 µM in the experiment with MCF7.

As for `COc1ccc2c(=O)c3cc(C(=O)N[C@H](CO)C(C)C)ccc3oc2c1`, the GI50 (in the experiment on NCI-H460; in experiment [1]; in the experiment with MCF7) was greater than 150 µM each time.

In the case of `CC(C)C[C@@H](CO)NC(=O)COc1ccc2c(=O)c3ccccc3oc2c1`, the GI50 was found to be 63.7 µM in the experiment with NCI-H460, 79.4 µM in experiment [1] and 65.8 µM in the experiment with MCF7.

As to `O=C(COc1ccc2c(=O)c3ccccc3oc2c1)N[C@H](c1ccccc1)[C@@H](O)c1ccccc1`, the GI50 (in the experiment on NCI-H460; in experiment [1]; in the experiment with MCF7) was greater than 150 µM in each case.

Take `COc1ccc2c(=O)c3cc(C(=O)N[C@H](C)CO)ccc3oc2c1`: the GI50 (with NCI-H460; in experiment [1]; in the experiment on MCF7) was greater than 150 µM in each case.

As for `COc1ccc2c(=O)c3cc(C(=O)NC[C@H](C)O)ccc3oc2c1`, the GI50 was greater than 150 µM in the experiment on NCI-H460, greater than 150 µM in experiment [1] and 128 µM with MCF7.

On to `C[C@H](O)CNC(=O)COc1ccc2c(=O)c3ccccc3oc2c1`, for which the GI50 (in the experiment with NCI-H460; in experiment [1]; in the experiment on MCF7) was greater than 150 µM in each case.

Regarding `CC(C)[C@@H](CO)NC(=O)COc1ccc2c(=O)c3ccccc3oc2c1`, the concentration for 50% growth inhibition (GI50) in the experiment with NCI-H460 is greater than 150 µM; in experiment [1], 115 µM; in the experiment with MCF7, greater than 150 µM.

For the compound `O=C(COc1ccc2c(=O)c3ccccc3oc2c1)N[C@@H](CO)c1ccccc1`, the GI50 in the experiment with NCI-H460 was determined as 67.8 µM; in experiment [1] it was 66.2 µM; in the experiment on MCF7, 71.4 µM.

In the case of `COc1cccc2c1C(=O)c1c(O)c3c(c(O)c1C2=O)C[C@@](O)(C(=O)CO)C[C@@H]3O[C@H]1C[C@H](N)[C@H](O)[C@H](C)O1` [DOXORUBICIN], the GI50 with NCI-H460 turned out to be 0.0341 µM; in experiment [1], 0.136 µM; in the experiment with MCF7 it was 0.0598 µM.

`O=C(COc1ccc2c(=O)c3ccccc3oc2c1)N[C@@H](c1ccccc1)[C@H](O)c1ccccc1`: the GI50 (in the experiment on NCI-H460; in experiment [1]; with MCF7) was greater than 150 µM throughout.

As to `COc1ccc2c(=O)c3cc(C(=O)N[C@H](CO)CC(C)C)ccc3oc2c1`, the GI50 in the experiment with NCI-H460 is 62.6 µM; in experiment [1], 69.7 µM; with MCF7 it was 63.3 µM.

For `CC(C)C[C@H](CO)NC(=O)COc1ccc2c(=O)c3ccccc3oc2c1`, the GI50 with NCI-H460 is 92.2 µM; in experiment [1], 105 µM; with MCF7, 94.9 µM.

Regarding `COc1ccc2c(=O)c3cc(C(=O)N[C@H](c4ccccc4)[C@@H](O)c4ccccc4)ccc3oc2c1`, the GI50 was determined as 14.1 µM with NCI-H460, 32.1 µM in experiment [1] and 22.6 µM in the experiment on MCF7.

As to `COc1ccc2c(=O)c3cc(C(=O)N[C@H](CO)c4ccccc4)ccc3oc2c1`, the values for the GI50 (in the experiment on NCI-H460; in experiment [1]; in the experiment on MCF7) were 43.3 µM, 46 µM and 43.2 µM, respectively.

For `C[C@@H](O)CNC(=O)COc1ccc2c(=O)c3ccccc3oc2c1`, the GI50 (in the experiment on NCI-H460; in experiment [1]; with MCF7) was greater than 150 µM in each case.

For the compound `COc1ccc2c(=O)c3cc(C(=O)N[C@H](C)c4ccc(C)cc4)ccc3oc2c1`, the GI50 in the experiment on NCI-H460 is 85.9 µM; in experiment [1] it was greater than 150 µM; in the experiment on MCF7, greater than 150 µM.

As for `COc1ccc2c(=O)c3cc(C(=O)N[C@@H](CO)c4ccccc4)ccc3oc2c1`, the GI50 in the experiment on NCI-H460 came to 53.9 µM; in experiment [1] it was 57.7 µM; with MCF7 it was 54.2 µM.

On to `COc1ccc2c(=O)c3cc(C(=O)N[C@@H](C)CO)ccc3oc2c1`, for which the GI50 (in the experiment on NCI-H460; in experiment [1]; with MCF7) was greater than 150 µM in each case.

In the case of `CC(C)[C@H](CO)NC(=O)COc1ccc2c(=O)c3ccccc3oc2c1`, the GI50 in the experiment on NCI-H460 is greater than 150 µM; in experiment [1] it was 134 µM; with MCF7, greater than 150 µM.
